Screens from PubChem BioAssay.
hERG rescue: hERG (human) protection from proarrhythmic block | Q12809 | actives 0.51% (n = 310,000) | activation (rescue from dofetilide block), less the hit threshold, % at 10 µM | CHO-hERG, FluxOR thallium flux, dofetilide IC70 present | AID 1511;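 active means activation above the mean of controls blocked by dofetilide plus 5 SD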;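 further: thallium influx through hERG after potassium depolarization seen as dye fluorescence rise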
KCNQ1 block: blocks the human KCNQ1 potassium channel | P51787 | CHO-K1 KCNQ1, FluxOR thallium flux fluorescence; active compounds read high | B-score at 10 µM | actives 1.3% (n = 310,000);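 active means compounds whose thallium flux B-score, printed positive for inhibition, exceeds three library SD while starting fluorescence stays within three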;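 further: channel opened by potassium depolarization with thallium stimulus after 20 min compound exposure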
KCNK3 block: human KCNK3 channel inhibition, primary screen. CHO-KCNK3 thallium flux, FluxOR fluorescence; active compounds read low. B-score at 10 µM. actives 0.84% (n = 340,000);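 active means B-score under library mean minus 4 SD, starting fluorescence ratio at most library mean plus 5 SD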;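 further: more negative B-score means stronger inhibition of thallium flux through KCNK3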
KCNQ1 act: potentiates or activates the human KCNQ1 potassium channel; B-score at 10 µM; P51787; actives 0.35% (n = 310,000); AID 2648; CHO-K1 KCNQ1, thallium flux FluxOR fluorescence; active compounds read high;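 active means fluorescence ratio B-score, a plate-corrected score, at least three library SD, with initial intensity B-score within 5 SD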
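Assay system: CHO-K1 cells stably expressing KCNQ1; Medium: assay buffer with matched DMSO; Also added: K+/Tl+ depolarizing stimulus; Dosing: single dose; Timing: dye 90 min, compound 20 min, room temperature; Measured by: kinetic FluxOR thallium fluorescence, 10-s 1-Hz baseline, 110-s post-stimulus read; Read-out: peak-minus-minimum fluorescence over initial fluorescence, negative-control normalized, B-scored.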
KCNK9 inh-1: blocks the human KCNK9 two-pore domain potassium channel; Q9NPC2; HEK293 KCNK9, FluxOR thallium flux fluorescence; active compounds read low; B-score at 10 µM; actives 1.2% (n = 310,000); AID 488922;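 active means ratio B-score over 3 SD below the library mean, with starting fluorescence within 5 SD of its mean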;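 further: negative B-score means less thallium flux so channel inhibition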
Kir21 block: blocks the mouse Kir2.1 inward-rectifier potassium channel. AID 1672. actives 0.85% (n = 310,000). HEK293-Kir2.1, FluxOR thallium flux fluorescence; active compounds read low. B-score at 10 µM;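 active means fluorescence ratio B-score at or below minus 3 SD of library scores, with starting-brightness B-score within 2 SD, cut at about -4.2 in these data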;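 further: channel flux triggered by added potassium and thallium sulfate stimulus; B-score of peak minus minimum fluorescence over baseline after thallium stimulus; more negative B-score means stronger Kir2.1 block with less thallium influx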
Target sequence (P35561 whole entry, looked up): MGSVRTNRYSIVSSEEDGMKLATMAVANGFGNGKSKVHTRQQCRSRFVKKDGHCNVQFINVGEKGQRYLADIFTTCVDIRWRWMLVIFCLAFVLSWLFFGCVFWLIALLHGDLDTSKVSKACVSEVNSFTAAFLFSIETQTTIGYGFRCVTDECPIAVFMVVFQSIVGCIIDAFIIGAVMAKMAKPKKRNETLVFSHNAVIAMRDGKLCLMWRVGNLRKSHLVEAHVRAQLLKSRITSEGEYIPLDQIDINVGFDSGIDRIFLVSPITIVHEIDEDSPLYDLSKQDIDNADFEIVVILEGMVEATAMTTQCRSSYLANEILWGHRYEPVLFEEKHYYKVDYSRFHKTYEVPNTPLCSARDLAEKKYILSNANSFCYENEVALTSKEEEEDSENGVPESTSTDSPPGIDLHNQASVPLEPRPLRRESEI
hERG ctr: counter-screen for Kir2.1 inhibitors: effect on human hERG. shares compounds with Kir21 block. hERG-expressing cells, thallium flux. inhibition, % at 10 µM. actives 20% (n = 320);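 further: host cells are CHO cells stably expressing hERG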
KCNK9 inh-2: tests whether Kir2.1 inhibitors also affect human KCNK9. shares compounds with Kir21 block. KCNK9-expressing cells, ion flux inhibition. inhibition, % at 10 µM. actives 5% (n = 320). AID 2329
Kir21 ephys inh: inhibitors of mouse Kir2.1 potassium channel | shares compounds with Kir21 block | Kir2.1 cells, automated patch-clamp current inhibition | actives 71% (n = 320) | inhibition, % at 25 µM | AID 463252
KCNQ1 inh valid: human KCNQ1 channel inhibition, validation assay; shares compounds with KCNQ1 block; KCNQ1 cell line, FluxOR thallium flux fluorescence; inhibition, % at 10 µM; actives 93% (n = 1,600); AID 588353;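 active means primary screen active, with duplicate mean exceeding buffer control mean plus 3 SD of buffer wells, cut at about 28% in these data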;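 further: 0% = buffer control ratio and 100% = XE991 inhibitor control ratio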
CHO KCNQ1 ctr: KCNQ1 inhibitor counter-screen hit in parental CHO cells; shares compounds with KCNQ1 block; parental CHO-K1, FluxOR thallium flux fluorescence ratio; active compounds read low; zero means no signal rise above baseline; fluorescence ratio (Tl flux) at 10 µM; AID 588366; actives 21% (n = 1,600);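 active means mean of duplicate thallium-flux fluorescence ratios in parental host cells more than 5 SD below the buffer control mean, cut at about 0.38 in these data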;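 further: ratio is peak minus minimum fluorescence divided by baseline fluorescence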
KCNQ2 spec: selectivity of KCNQ1 inhibitors: inhibition of rat KCNQ2 channel | inhibition, % at 10 µM | KCNQ2 cells, FluxOR thallium flux fluorescence | shares compounds with KCNQ1 block | AID 651746 | actives 71% (n = 1,600);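 active means mean percent inhibition of the KCNQ2 thallium signal more than 5 SD above the buffer-only control wells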;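 further: KCNQ2 expressed in CHO cells; 0% = buffer control wells and 100% = XE-991 inhibitor control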
KCNQ1-KCNE1 inh: selectivity of KCNQ1 inhibitors: inhibition of human KCNQ1/KCNE1 channel; shares compounds with KCNQ1 block; KCNQ1/KCNE1 cells, FluxOR thallium flux fluorescence; inhibition, % at 10 µM; actives 77% (n = 1,600); AID 652147;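 active means mean percent inhibition of duplicate wells above the buffer-only control mean plus 3 SD of those controls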;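 further: 0% = buffer only wells and 100% = XE-991 inhibitor control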
KCNK9 block conf: confirmation of human KCNK9 potassium channel inhibitors | inhibition, % at 10 µM | AID 492992 | HEK293 KCNK9 cells, FluxOR thallium flux fluorescence | shares compounds with KCNK9 inh-1 | actives 43% (n = 4,900);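 active means thallium signal inhibited by more than 5 SD of the compound-free buffer control wells, on both duplicate plates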;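 further: 0% = assay buffer control wells without compound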
Kir21 sel: tests whether KCNK9 modulators also affect mouse Kir2.1 | shares compounds with KCNK9 inh-1 | Kir2.1 cells, FluxOR thallium flux fluorescence | inhibition, % at 10 µM | actives 4% (n = 4,900);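 active means thallium signal drop more than 5 SD beyond the mean of the no-compound control wells, seen in both duplicate plates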;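 further: signal is fluorescence rise after thallium addition divided by baseline fluorescence; plate controls were assay buffer only for no effect and full block by chlorpromazine control for full effect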
KCNK9 uninduced: non-induced cell nonspecific activity of KCNK9 modulators. shares compounds with KCNK9 inh-1. non-induced KCNK9-HEK293, FluxOR thallium flux. inhibition, % at 10 µM. actives 40% (n = 4,900). AID 492997;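 active means thallium signal drop beyond 5 SD of the untreated control mean, on both duplicate plates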;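 further: plate controls were buffer only IC0 wells for no effect and SID17386958 at its maximal inhibitory level for full effect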
An asterisk follows results filed as active; i = inactive; . = no result shown. This is a sample that favours compounds with a hit; in the whole collection about 3.7% have one here. Unless noted, how the calls were made is not given here.

SMILES	hERG rescue	KCNQ1 block	KCNK3 block	KCNQ1 act	KCNK9 inh-1	Kir21 block	hERG ctr	KCNK9 inh-2	Kir21 ephys inh	others
CN(C)CCCOc1ccc(C(C)(C)c2ccccc2)cc1	-15	i	i	i	i	-6.6*	i	i	39%*
CCCCOc1ccc(C2/C(=C(/O)c3ccc4c(c3)CC(C)O4)C(=O)C(=O)N2CCCN2CCOCC2)cc1OC (centres undefined)	-10	i	i	i	i	0.03	.	.	.
CC1CN(C(=O)CCC(=O)NCCCN2CCN(Cc3ccccc3)CC2)c2cc(Cl)ccc2O1 (centres undefined)	-10	i	i	i	i	-6.3*	64%*	i	9.3%*
Cc1ccccc1Cn1c(=N)n(CC(O)c2ccco2)c2ccccc21 (centres undefined)	-13	i	i	i	i	-5.9*	50%*	i	i
O=C(c1ccco1)N(CCC(c1ccccc1)c1ccco1)Cc1ccco1 (centres undefined)	-19	i	i	i	-8.2*	-6.1*	i	48%*	i	KCNK9 block conf=40%*;Kir21 sel=i;KCNK9 uninduced=36%*
S=C(NCC1CCCO1)N1CCN(c2nc(-c3ccc(Cl)cc3)cs2)CC1 (centres undefined)	-8	i	i	i	i	1.3	i	i	i
CC(C)c1ccc(NC(=O)c2cc(S(=O)(=O)N3CCCCC3)c[nH]2)cc1	-6	i	i	i	i	-0.23	.	.	.
COc1ccc(CN2CCCC(C(=O)c3ccc4c(c3)OCO4)C2)c(F)c1 (centres undefined)	-9	i	i	i	i	-6.4*	46%*	i	23%*	KCNK9 block conf=i;Kir21 sel=i;KCNK9 uninduced=i
COc1ccc(CNCc2ccc(OC)c3ccccc23)cc1	0	i	i	i	i	-14*	i	i	8.1%*
CSc1ccc(CN2CCC(CO)(CCOc3ccccc3)CC2)cc1	-15	i	i	i	i	-5.8*	73%*	i	7.3%*
Cc1ccc(CN2CCN(/N=C/c3ccccc3)CC2)cc1	-8	i	i	i	i	-0.27	.	.	.
Cc1ccc(-n2nc3c(=O)n(CCCC(=O)NCc4cccc(F)c4)nc(C)c3c2C)cc1	-10	i	i	i	i	-0.05	.	.	.
Cc1cc(=O)oc2cc(OC(C)C)ccc12	-13	i	i	i	i	2.9	.	.	.
CN(C)Cc1c(O)ccc2oc(Cc3ccccc3)cc12	-8	i	i	i	i	-5.9*	i	i	62%*
COc1cc(CN(C2CC2)S(=O)(=O)c2ccccc2Br)cc(OC)c1	.	.	i	.	.	.	.	.	.
COc1cccc(CNC(=O)COC(=O)c2cc([N+](=O)[O-])ccc2N2CCCC2)c1	.	.	i	.	.	.	.	.	.
